In series [1] the test system is RAW264.7. Nature of the series: (§1) Cytotoxicity against mouse RAW264.7 cells assessed as cell viability at 40 uM by MTT assay. The conditions noted are these: raw264.7, 40 µM. Type of series: cell-based.
Series [2] relates to RAW264.7. Nature of the series: Anti-inflammatory activity in mouse RAW264.7 cells assessed as inhibition of lipopolysaccharide-induced nitric oxide production at 80 uM incubated for 24 hrs by Griess reagent based assay. Type of series: functional. The conditions noted are these: RAW264.7, 24 h. On the technique in general: Griess reagent forms a coloured azo dye with nitrite.

For series [3], the system named is RAW264.7. Description: Anti-inflammatory activity in mouse RAW264.7 cells assessed as inhibition of lipopolysaccharide-induced nitric oxide production incubated for 24 hrs by Griess reagent based assay. Type of series: functional, cell-based. The conditions noted are these: RAW264.7, 24 h. The essentials: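 LPS-stimulated RAW 264.7 macrophages; NO production read by Griess assay; inhibition expressed as IC50 (μM).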

A short description of series [4]: as §1. Type of series: cell-based. The conditions noted are these: RAW264.7 cells, read-out: Activity.

Each structure is given as a SMILES string.

As to `C[C@@H]1[C@@H]2C[C@@]3(CC[C@]4(C)[C@@H]5[C@@H]3[C@]1(C)O[C@]5(O)C[C@@H]1[C@@]3(C)C[C@@H](O)[C@@H](O)C(C)(C)[C@@H]3CC[C@]14C)C(=O)O2`, the Activity result in series [1] is listed as “Non-toxic”. In addition, the inhibition (as a rule, how much of the control response was suppressed) at 80 µM in series [2] was under 50%.

As for `CC1(C)[C@@H]2C[C@@]3(CC[C@]4(C)[C@@H]5[C@@H]3[C@@H]1O[C@]5(O)C[C@@H]1[C@@]3(C)C[C@@H](O)[C@@H](O)C(C)(C)[C@@H]3CC[C@]14C)C(=O)O2`, in series [1], the Activity result is “Non-toxic”. Besides, the inhibition at 80 µM in series [2] was under 50%.

Take `C[C@H]1[C@H](C)CC[C@@]23CC[C@]4(C)[C@](OC2=O)([C@H](O)C[C@@H]2[C@@]5(C)C[C@@H](O)[C@@H](O)C(C)(C)[C@@H]5CC[C@]24C)[C@H]13`: the Activity result in series [1] was “Non-toxic”. Moreover, the IC50 (as a rule, the concentration needed to halve the response being measured) in series [3] stood at 34 µM.

Take `C[C@H]1[C@H](C)CC[C@@]23CC[C@@]4(C)[C@]5(C)CC[C@H]6C(C)(C)[C@H](O)[C@H](O)C[C@]6(C)[C@H]5CC(=O)[C@]4(OC2=O)[C@H]13`: the Activity result in series [1] is on record as “Non-toxic”. Also, the inhibition at 80 µM in series [2] was under 50%.

As for `CC1(C)CC[C@@]23CC[C@@]4(C)[C@]5(C)CC[C@H]6C(C)(C)[C@H](O)[C@H](O)C[C@]6(C)[C@H]5CC(=O)[C@]4(OC2=O)[C@@H]3C1`, in series [4], the viability at 40 µM is under 70%.

As for `CC1(C)[C@H](O)[C@H](O)C[C@]2(C)[C@H]3CC=C4[C@@H]5C[C@](C)(CO)CC[C@]5(C(=O)O)CC[C@@]4(C)[C@]3(C)CC[C@@H]12`, the Activity result in series [1] was “Non-toxic”. In series [2], the inhibition at 80 µM was under 50%.

As to `C=C1CC[C@]2(C(=O)O)CC[C@]3(C)C(=CC[C@@H]4[C@@]5(C)C[C@@H](O)[C@@H](O)C(C)(C)[C@@H]5CC[C@]43C)[C@@H]2[C@H]1C`, in series [1], the Activity entry is reported as “Non-toxic”. Also, the IC50 in series [3] was found to be 26.1 µM.

Consider `CC1(C)CC[C@]2(C(=O)O)CC[C@]3(C)C(=CC[C@@H]4[C@@]5(C)C[C@@H](O)[C@@H](O)[C@](C)(CO)[C@@H]5CC[C@]43C)[C@@H]2C1`, for which the Activity result in series [1] is on record as “Non-toxic”. In series [3], the IC50 worked out at 40.5 µM.

Take `CC1(C)CC[C@]2(C(=O)O)CC[C@]3(C)C(=CC[C@@H]4[C@@]5(C)C[C@@H](O)[C@@H](O)C(C)(C)[C@@H]5CC[C@]43C)[C@@H]2C1`: the Activity result in series [1] was “Non-toxic”. The IC50 in series [3] is 27.7 µM.

With `C[C@H]1[C@H](C)CC[C@]2(C(=O)O)CC[C@]3(C)C(=CC[C@@H]4[C@@]5(C)C[C@@H](O)[C@H](O)C(C)(C)[C@@H]5CC[C@]43C)[C@H]12` [COROSOLIC ACID], the viability at 40 µM in series [4] was under 70%.

For `C[C@@H]1CC[C@]2(C(=O)O)CC[C@]3(C)C(=CC[C@@H]4[C@@]5(C)C[C@@H](O)[C@@H](O)C(C)(C)[C@@H]5CC[C@]43C)[C@@H]2[C@]1(C)O` [EUSCAPHIC ACID], the Activity entry in series [1] is “Non-toxic”. In addition, the inhibition at 80 µM in series [2] was under 50%.

Regarding `C[C@H]1[C@H](C)CC[C@]2(C(=O)O)CC[C@]3(C)C(=CC[C@@H]4[C@@]5(C)C[C@@H](O)[C@@H](O)C(C)(C)[C@@H]5CC[C@]43C)[C@H]12` [PYGENIC ACID A], in series [4], the viability at 40 µM was under 70%.

Take `O=c1c(O)c(-c2ccc(O)c(O)c2)oc2cc(O)cc(O)c12` [QUERCETIN]: the IC50 in series [3] turned out to be 16.6 µM.

Consider `C[C@@H]1CC[C@]2(C(=O)O)CC[C@]3(C)C(=CC[C@@H]4[C@@]5(C)C[C@@H](O)[C@H](O)C(C)(C)[C@@H]5CC[C@]43C)[C@@H]2[C@]1(C)O` [TOMENTIC ACID], for which, in series [1], the Activity entry is “Non-toxic”. Also, in series [3], the IC50 was determined as 24.9 µM.

Consider `C[C@H]1[C@H](C)CC[C@]2(C(=O)O)CC[C@]3(C)C(=CC[C@@H]4[C@@]5(C)CC[C@H](O)C(C)(C)[C@@H]5CC[C@]43C)[C@H]12` [URSOLIC ACID], for which the viability at 40 µM in series [4] was under 70%.

Values taken from ChEMBL document CHEMBL3352517, “Anti-inflammatory ursane- and oleanane-type triterpenoids from Vitex negundo var. cannabifolia” (J Nat Prod, 2014).
